Measured values: PubChem BioAssay AID492983 (Johns Hopkins Ion Channel Center, 2010)

Biological target: Short transient receptor potential channel 4 (Mus musculus) (UniProt Q9QUQ5)
Assay: TRPC4 channel current block, SAR follow-up, orthogonal assay, cell-based, manual patch clamp, HEK TRPC4beta/mu-opioid (AID 492983)
Conditions: whole-cell patch clamp currents, at 1 µM, stronger effect = higher value
Outline: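 System: HEK293 cells expressing TRPC4beta and mu-opioid receptor; buffer or medium: pipette solution with ~400 nM free Ca2+, external solution pH 7.4; also added: 10 µM carbachol with 0.1 µM DAMGO; times: compound pretreatment longer than 2 min before agonists, 22 °C; measured by: whole-cell voltage-clamp recording with voltage ramps; benchmarks: compound-free cells as reference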

Chain of Short transient receptor potential channel 4 (Mus musculus) (Q9QUQ5 whole entry, looked up): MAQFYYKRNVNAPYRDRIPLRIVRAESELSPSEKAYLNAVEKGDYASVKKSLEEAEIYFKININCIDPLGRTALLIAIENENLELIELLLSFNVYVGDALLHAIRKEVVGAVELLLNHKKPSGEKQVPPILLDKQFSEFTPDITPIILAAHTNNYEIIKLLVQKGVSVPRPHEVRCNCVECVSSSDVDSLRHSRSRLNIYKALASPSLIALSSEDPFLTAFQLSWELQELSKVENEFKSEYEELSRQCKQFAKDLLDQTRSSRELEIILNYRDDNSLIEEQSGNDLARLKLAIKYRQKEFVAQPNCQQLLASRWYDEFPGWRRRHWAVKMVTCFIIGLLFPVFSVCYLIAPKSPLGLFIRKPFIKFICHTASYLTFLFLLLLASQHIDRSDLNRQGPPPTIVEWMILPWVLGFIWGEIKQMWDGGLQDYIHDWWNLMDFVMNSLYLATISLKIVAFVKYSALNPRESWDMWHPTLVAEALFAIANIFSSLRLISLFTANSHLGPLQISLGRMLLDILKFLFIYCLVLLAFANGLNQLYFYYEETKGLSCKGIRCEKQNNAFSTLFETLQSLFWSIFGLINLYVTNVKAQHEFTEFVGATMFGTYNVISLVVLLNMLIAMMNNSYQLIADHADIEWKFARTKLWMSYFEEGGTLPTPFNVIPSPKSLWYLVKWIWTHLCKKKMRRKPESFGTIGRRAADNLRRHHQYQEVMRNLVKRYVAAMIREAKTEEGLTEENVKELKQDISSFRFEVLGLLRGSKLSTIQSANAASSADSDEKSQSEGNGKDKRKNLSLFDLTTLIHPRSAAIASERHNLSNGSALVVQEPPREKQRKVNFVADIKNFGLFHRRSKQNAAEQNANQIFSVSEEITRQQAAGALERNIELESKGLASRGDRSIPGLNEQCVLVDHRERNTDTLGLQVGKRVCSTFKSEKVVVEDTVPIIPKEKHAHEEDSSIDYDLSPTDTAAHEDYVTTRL

inhibition at -100 mV: 69.5% | inhibition at +100 mV (measured here: outward current at +100 mV): 29.2%
SMILES: Cc1cc(N2CCCCC2)nc2ccccc12
